The source made the active and inactive calls. No cut-off for these calls is given here.
Legend:
HUVEC [1] = assay: Antivascular activity against HUVEC cells assessed as inhibition of capillary like tube formation at 25 uM incubated for 16 hrs by matrigel based bright field microscopic analysis; type: functional, cell-based; conditions: Homo sapiens
How it was run: (§1)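 Tube formation: HUVECs (25×10^3 per well) plated onto gelled Matrigel together with DMSO or test agent (0.5, 1, 2 μM or 25 μM). After 16 h, tube networks were examined by bright-field microscopy at 4×. Three independent experiments.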

HUVEC [2] = assay: Disruption of preestablished capillary like tubes in HUVEC cells at 25 uM incubated for 16 hrs by matrigel based bright field microscopic analysis; type: functional, cell-based; conditions: Homo sapiens
[3] = biological target: T1, Ribosyldihydronicotinamide dehydrogenase [quinone] (Homo sapiens) (UniProt P16083); assay: Inhibition of human recombinant NQO2 at upto 100 uM; conditions: dose microM <=100
T1 sequence (whole entry): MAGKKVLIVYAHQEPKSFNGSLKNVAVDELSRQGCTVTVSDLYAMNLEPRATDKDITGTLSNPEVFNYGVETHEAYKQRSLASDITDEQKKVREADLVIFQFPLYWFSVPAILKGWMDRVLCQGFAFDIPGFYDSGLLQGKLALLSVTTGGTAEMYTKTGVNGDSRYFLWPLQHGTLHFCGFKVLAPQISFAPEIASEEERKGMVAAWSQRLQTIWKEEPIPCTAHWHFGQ

HepG2 [4] = assay: Induction of reversible mitotic arrest in human HepG2 cells assessed as increase in cell population in sub-G0/G1 phase at 2 to 5 uM treated for 24 hrs followed by replacement with fresh medium without compound and further incubated for 24 hrs by PI staining based flow cytometry; type: functional; conditions: dose 2-5 µM
How it was run: (§2)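 HepG2 cells (5×10^5 per dish) treated 24 h, then medium replaced with compound-free medium for a further 24 h. Cells then ethanol-fixed and stained with PI/RNase A for 30 min at 37 °C. 10 000 cells analyzed by flow cytometry; phase percentages by Watson model. Compared with control by one-way ANOVA/Dunnett's.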

SNU-423 [5] = assay: Induction of apoptosis in human SNU-423 cells assessed as viable cells at 0.5 uM incubated for 24 hrs by Annexin V-APC/PI staining based flow cytometry (reference value: 92.7 %); type: functional; conditions: read-out: Activity
SNU-423 [6] = assay: Induction of apoptosis in human SNU-423 cells assessed as early apoptotic cells at 0.5 uM incubated for 24 hrs by Annexin V- APC/PI staining based flow cytometry (reference value: 0.94 %); type: functional
SNU-423 [7] = assay: Induction of apoptosis in human SNU-423 cells assessed as necrotic cells at 1 uM incubated for 24 hrs by Annexin V-APC/PI staining based flow cytometry (reference value: 5.74 %); type: functional
HUVEC [8] = assay: Disruption of preestablished capillary like tubes in HUVEC cells assessed as rounded and retracted cells at 0.5 to 1 uM incubated for 16 hrs by matrigel based inverted microscopy; conditions: Homo sapiens, dose 0.5-1 µM
SNU-423 [9] = assay: Induction of apoptosis in human SNU-423 cells assessed as late apoptotic cells at 0.5 uM incubated for 24 hrs by Annexin V-APC/PI staining based flow cytometry (reference value: 0.83 %); type: functional
Tubulin (Homo sapiens) [10] = biological target: T2, Tubulin (Homo sapiens) (UniProt P68371+Q9H4B7+P0DPH7+P68366+Q13509+Q71U36+P04350+Q3ZCM7+P07437+P68363+Q9BQE3+Q6PEY2+Q13885+Q9BVA1+Q9BUF5); assay: Inhibition of tubulin (unknown origin) polymerization assessed as reduction in microtubule formation by measuring reduction in absorbance measured every minute for 1 hr in presence of GTP by microplate reader analysis; type: protein-complex assay; conditions: dose 5-20 µM
How it was run: (§3)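 Cell-free turbidity assay: purified bovine tubulin diluted to 60 μM in polymerization buffer with 1 mM GTP, mixed on ice with DMSO or test agent (final 5, 10, 20 μM). […] A350 read every 1 min for 60 min at 37 °C; ΔA calculated relative to time zero.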

HUVEC [11] = assay: Disruption of preestablished capillary like tubes in HUVEC cells incubated for 16 hrs by matrigel based bright field microscopic analysis; type: functional, cell-based; conditions: Homo sapiens, dose 0.5-10 µM
SNU-423 [12] = assay: Induction of apoptosis in human SNU-423 cells assessed as viable cells at 1 uM incubated for 24 hrs by Annexin V-APC/PI staining based flow cytometry (reference value: 92.7 %); type: functional; conditions: read-out: Activity
HUVEC [13] = assay: Disruption of preestablished capillary like tubes in HUVEC cells assessed as formation of short distorted tubes at 1 to 2 uM incubated for 16 hrs by matrigel based bright field microscopic analysis; type: functional, cell-based; conditions: Homo sapiens, dose 1-2 µM
SNU-423 [14] = assay: Induction of apoptosis in human SNU-423 cells assessed as early apoptotic cells at 1 uM incubated for 24 hrs by Annexin V-APC/PI staining based flow cytometry (reference value: 0.94 %); type: functional
HepG2 [15] = assay: Induction of cell cycle arrest in human HepG2 cells assessed as increase in sub-G0/G1 cell population at 2 uM measured after 24 hrs by PI staining based flow cytometry; type: functional
HepG2 [16] = assay: Induction of cell cycle arrest in human HepG2 cells assessed as decrease in cell proportion at G0/G1 phase at 25 uM measured after 24 hrs by PI staining based flow cytometry; type: functional
HUVEC [17] = assay: Cytotoxicity against HUVEC cells assessed as reduction in cell proliferation at upto 10 uM incubated for 24 hrs by Sulforhodamine B assay; type: toxicity, cell-based; conditions: human
How it was run: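 HUVECs plated without Matrigel at 4000 cells/well, allowed to attach overnight, then exposed to a concentration range for 24 h. Growth read by SRB: TCA fixation, 0.4% SRB dye, OD at 510 nm, expressed as % of DMSO control. Mean ± SEM of three independent experiments.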

HepG2 [18] = assay: Induction of reversible mitotic arrest in human HepG2 cells assessed as restoration of cell population in G2/M phase at 2 to 5 uM treated for 24 hrs followed by replacement with fresh medium without compound and further incubated for 24 hrs by PI staining based flow cytometry; type: functional; conditions: dose 2-5 µM; how it was run: as §2
HepG2 [19] = assay: Induction of reversible mitotic arrest in human HepG2 cells assessed as restoration of cell population in S phase at 2 to 5 uM treated for 24 hrs followed by replacement with fresh medium without compound and further incubated for 24 hrs by PI staining based flow cytometry; type: functional; conditions: dose 2-5 µM; how it was run: as §2
[20] = Antiproliferative activity against human THLE-3 cells assessed as inhibition of cell proliferation incubated for 24 hrs followed by 72 hrs of compound-free incubation by Sulforhodamine B assay; type: toxicity, cell-based
How it was run: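 SRB growth assay: cells seeded overnight (HepG2 3000, SNU423 2000, MDA-MB-231 1500, MCF-7 2500, A549 1000, HCT116 1000, THLE-3 4000 cells/well), then exposed to a concentration range for 96 h, or 24 h followed by 72 h drug-free. DMSO ≤0.3%. TCA fixation, 0.4% SRB staining, OD at 510 nm. Growth % = OD test/OD control ×100. IC50 from four-parameter fit; at least three independent experiments.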

Tubulin (Homo sapiens) [21] = biological target: T2, Tubulin (Homo sapiens); assay: Induction of microtubule disruption in HUVEC cells assessed as shortened microtubules with outer blebbing filled with tubulin at 0.5 to 1 uM incubated for 24 hrs by immunofluorescence based inverted microscopy; type: cell-based; conditions: dose 0.5-1 µM
How it was run: (§4)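 HUVECs (2×10^4) adhered overnight on glass slides, no Matrigel. Treated 24 h with 0.5 or 1 μM; colchicine 0.1 μM as positive control. Fixed in 10% formalin, permeabilized with Triton X-100, blocked. Stained with anti-α-tubulin plus Cy5 secondary, phalloidin-Atto 488 for F-actin, and DAPI. Imaged by inverted fluorescence microscopy at 63×. Three independent experiments.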

HepG2 [22] = assay: Induction of reversible mitotic arrest in human HepG2 cells assessed as restoration of cell population in G0/G1 phase at 2 to 5 uM treated for 24 hrs followed by replacement with fresh medium without compound and further incubated for 24 hrs by PI staining based flow cytometry; type: functional; conditions: dose 2-5 µM; how it was run: as §2
HUVEC [23] = assay: Antivascular activity against HUVEC cells assessed as inhibition of capillary like tube formation incubated for 16 hrs by matrigel based bright field microscopic analysis; type: functional, cell-based; conditions: Homo sapiens, dose 2.0 µM; how it was run: as §1
HUVEC [24] = assay: Disruption of preestablished capillary like tubes in HUVEC cells assessed as decrease in tube junctions at 1 to 2 uM incubated for 16 hrs by matrigel based bright field microscopic analysis; type: functional, cell-based; conditions: Homo sapiens, dose 1-2 µM
HepG2 [25] = assay: Cytotoxicity against human HepG2 cells assessed as inhibition of colony formation at 0.5 to 1 uM incubated for 14 days by methylene blue staining based clonogenic assay; type: functional, cell-based; conditions: dose 0.5-1 µM, time 14.0 day
How it was run: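 Clonogenic survival: HepG2 seeded as single cells at 1000/well and left 10-12 h to adhere. Treated with DMSO or a concentration range for 14 days, with compound added once. Colonies fixed in 70% ethanol, stained with 0.5% methylene blue, and colonies of ≥50 cells counted. Surviving fraction = treated CFE/control CFE. Three independent experiments.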

HUVEC [26] = assay: Induction of actin disruption in HUVEC cells assessed as thicker and brighter actin fibers at 0.5 to 1 uM incubated for 24 hrs by phalloidin-Atto 488 staining based inverted microscopy; type: cell-based; conditions: Homo sapiens, dose 0.5-1 µM; how it was run: as §4
Tubulin (Homo sapiens) [27] = biological target: T2, Tubulin (Homo sapiens); assay: Inhibition of tubulin (unknown origin) polymerization assessed as reduction in microtubule formation by measuring reduction in absorbance at 10 uM measured every minute for 1 hr in presence of GTP by microplate reader analysis; type: protein-complex assay; how it was run: as §3

O=c1[nH]c(-c2ccc(F)cc2)cc2cc(F)ccc12
Activity (HUVEC [1]): inactive
Activity (HUVEC [2]): inactive
inhibition [3]: inactive

O=c1[nH]c(-c2cccc(F)c2)cc2cc(F)ccc12
Activity (HepG2 [4]): Active
viability at 0.5 µM (SNU-423 [5]): 76%
Activity (SNU-423 [6]): 5.95%
Activity (SNU-423 [7]): 12.1%
Activity (HUVEC [8]): Active
Activity (SNU-423 [9]): 6.47%
inhibition (Tubulin (Homo sapiens) [10]): Active
Activity (HUVEC [11]): Dose-Dependent Effect
viability at 1 µM (SNU-423 [12]): 60.4%
Activity (HUVEC [13]): Active
Activity (SNU-423 [14]): 15.1%
Activity (HepG2 [15]): Active
Activity (HepG2 [16]): Active
Activity (HUVEC [17]): Non-Toxic
Activity (HepG2 [18]): Active
Activity (HepG2 [19]): Active
IC50 at 24 h [20]: > 25 µM
Activity (Tubulin (Homo sapiens) [21]): Active
Activity (HepG2 [22]): Active
Activity (HUVEC [23]): Dose-Dependent Effect
Activity (HUVEC [24]): Active
inhibition (HepG2 [25]): Active
Activity (HUVEC [26]): Active
inhibition [3]: inactive

COC(=O)Nc1nc2cc(C(=O)c3cccs3)ccc2[nH]1
inhibition (Tubulin (Homo sapiens) [27]): Active

CC(=O)O[C@H]1C(=O)[C@@]2(C)[C@H]([C@H](OC(=O)c3ccccc3)[C@]3(O)C[C@H](OC(=O)[C@H](O)[C@@H](NC(=O)c4ccccc4)c4ccccc4)C(C)=C1C3(C)C)[C@]1(OC(C)=O)CO[C@@H]1C[C@@H]2O
inhibition (Tubulin (Homo sapiens) [27]): inactive

COc1ccc(-c2cc3cc(F)ccc3c(=O)[nH]2)cc1
inhibition [3]: inactive

— ChEMBL document CHEMBL5046298, “SAR of Novel 3-Arylisoquinolinones: meta-Substitution on the Aryl Ring Dramatically Enhances Antiproliferative Activity through Binding to Microtubules” (J Med Chem, 2022)
